Test results published in ChEMBL document CHEMBL2417396 (J Nat Prod, 2013).
Active and inactive are the calls of the source. The calls are words filed in the database; no cut-off is given here.

How the values were obtained:
[1] = system: NCI-H460; assay: Cytotoxicity against human NCI-H460 cells by SRB assay; type: functional
How it was run: (§1)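 Cell lines obtained from ATCC and kept in recommended media containing gentamicin and amphotericin B. Growth inhibition was measured by the NCI standard sulforhodamine B assay. GI50 is the drug concentration calculated to halve net protein increase relative to untreated cells. Values are averages of at least three separate experiments, each run in triplicate.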

[2] = Inhibition of bovine brain tubulin polymerization after 20 mins; design: species or system Bos taurus
How it was run: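 Purified bovine brain tubulin, 10 μM (1.0 mg/mL), preincubated with a concentration series in glutamate buffer at 30 °C, then cooled to 0 °C. GTP added, then warmed to 30 °C to start assembly. Turbidity read at 350 nm, with disassembly checked by cooling.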

[3] = system: DU-145; assay: Cytotoxicity against human DU145 cells by SRB assay; type: functional; how it was run: as §1
[4] = system: SK-OV-3; assay: Cytotoxicity against human SKOV3 cells by SRB assay; type: functional; how it was run: as §1
[5] = target: T1, Tubulin (Homo sapiens) (UniProt P68371+Q9H4B7+P0DPH7+P68366+Q13509+Q71U36+P04350+Q3ZCM7+P07437+P68363+Q9BQE3+Q6PEY2+Q13885+Q9BVA1+Q9BUF5); assay: Displacement of [3H]colchicine from tubulin (unknown origin) at 50 uM; type: protein-complex assay
How it was run: (§2)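 Colchicine binding assay with 1 μM tubulin and 5.0 μM [3H]colchicine. Inhibitor tested at 50, 5 and/or 1 μM.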

[6] = system: Mus musculus; assay: Vascular disrupting activity in human PC3 cells xenografted SCID mouse assessed as decrease of blood flow in tumor at 350 mg/kg, ip after 80 mins by bioluminescence imaging analysis; type: functional, organism-based; design: dose 350 mg/kg; conditions: PC-3
[7] = target: T1, Tubulin (Homo sapiens); assay: Displacement of [3H]colchicine from tubulin (unknown origin) at 5 uM; type: protein-complex assay; how it was run: as §2

Row | SMILES | GI50 [1] [nM] | IC50 [2] [nM] | GI50 [3] [nM] | GI50 [4] [nM] | inhibition [5] [%] | Activity [6] | inhibition [7] [%]
1 | COc1ccc2c(C(=O)c3cc(OC)c(OC)c(OC)c3)c(-c3ccc(OC)c(OP(=O)(O)O)c3)n(C)c2c1 | 3560 | > 20000 | 4670 | 8640 | 29 | – | –
2 | COc1ccc2c(C(=O)c3cc(OC)c(OC)c(OC)c3)c(-c3ccc(OC)c(OP(=O)(O)O)c3)[nH]c2c1 | 31.1 | 4200 | 29.7 | 22.3 | – | Active | 26
3 | COc1ccc2c(C(=O)c3cc(OC)c(OC)c(OC)c3)c(-c3ccc(OC)c(O)c3)n(C)c2c1 | 4140 | > 20000 | 2680 | 2050 | 34 | – | –
4 | COc1ccc(/C=C\c2cc(OC)c(OC)c(OC)c2)cc1OP(=O)(O)O [FOSBRETABULIN DISODIUM] | 66 | – | 16 | – | – | – | –
5 | COc1ccc(/C=C\c2cc(OC)c(OC)c(OC)c2)cc1O [COMBRETASTATIN A4] | 2.8 | – | 0.54 | 0.42 | – | – | –
